In ChEMBL document CHEMBL1152148, “Exploring 8-benzyl pteridine-6,7-diones as inhibitors of glutamate racemase (MurI) in gram-positive bacteria” (Bioorg Med Chem Lett, 2008):
≈ marks a conversion by molar mass, not a printed value.

Tests used:
Staphylococcus aureus = test: Antibacterial activity against Staphylococcus aureus by NCCLS method; format: functional
[1] = Solubility in Tris buffer at pH 8.0 by nephelometry; format: physicochemical
Summary of the method: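 Solubility was determined by nephelometry in the assay medium.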

[2] = Inhibition of Staphylococcus aureus murI assessed as effect on conversion of D-glutamate to L-glutamate at pH 8.0 by HPLC
Summary of the method: (§1)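 IC50 determined against the MurI isozyme at pH 8 in Tris buffer containing polyethylene glycol, dithiothreitol and D-glutamate substrate. Conversion of D- to L-glutamate was followed by HPLC, with chiral separation of the glutamate enantiomers on a D-penicillamine column.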

Glutamate racemase = molecular target: T1, Glutamate racemase (Enterococcus faecalis (strain ATCC 700802 / V583), UniProt Q836J0); test: Inhibition of Enterococcus faecalis murI assessed as effect on conversion of D-glutamate to L-glutamate at pH 8.0 by HPLC; summary of the method: as §1
T1 sequence (Q836J0 whole entry): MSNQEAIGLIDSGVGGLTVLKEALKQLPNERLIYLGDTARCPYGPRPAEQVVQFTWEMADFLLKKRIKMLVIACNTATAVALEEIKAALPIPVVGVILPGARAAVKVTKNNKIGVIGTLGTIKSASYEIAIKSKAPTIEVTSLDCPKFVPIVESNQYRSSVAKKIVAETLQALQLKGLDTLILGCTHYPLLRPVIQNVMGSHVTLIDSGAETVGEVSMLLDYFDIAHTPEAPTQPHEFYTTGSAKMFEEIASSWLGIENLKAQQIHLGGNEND

[3] = Inhibition of Enterococcus faecium murI assessed as effect on conversion of D-glutamate to L-glutamate at pH 8.0 by HPLC

| MIC (Staphylococcus aureus) | solubility kinetic [1] | IC50 [2] | IC50 (Glutamate racemase) | IC50 [3] | SMILES |
| --- | --- | --- | --- | --- | --- |
| > 64 µg/mL | 3.1 µM (≈ 1.32 µg/mL) | < 1.5 µM | 0.65 µM | – | CCCCSc1nc(N)c2[nH]c(=O)c(=O)n(Cc3ccc(Cl)c(Cl)c3)c2n1 |
| – | 3 µM (≈ 1.22 µg/mL) | 11 µM | 50 µM | – | Nc1nc(SCCc2ccccc2)nc2c1[nH]c(=O)c(=O)n2Cc1ccccc1 |
| > 64 µg/mL | 25 µM (≈ 8.09 µg/mL) | – | 11 µM | – | CCCCSc1nc(N)c2[nH]c(=O)c(=O)n(CCCC)c2n1 |
| > 64 µg/mL | 50 µM (≈ 20.9 µg/mL) | 14 µM | 1.7 µM | – | CCCCSc1nc(N)c2[nH]c(=O)c(=O)n(Cc3cc(OC)cc(OC)c3)c2n1 |
| 64 µg/mL (≈ 131 µM) | 50 µM (≈ 24.4 µg/mL) | 25 µM | 2.5 µM | – | CCCCSc1nc(NCCN2CCOCC2)c2[nH]c(=O)c(=O)n(Cc3ccc(F)cc3)c2n1 |
| 16 µg/mL (≈ 34.9 µM) | 25 µM (≈ 11.5 µg/mL) | 21 µM | 6.1 µM | – | CCCCSc1nc(N2CCN(C)CC2)c2[nH]c(=O)c(=O)n(Cc3ccc(F)cc3)c2n1 |
| > 64 µg/mL | 32 µM (≈ 12 µg/mL) | 5.1 µM | 3.5 µM | – | CCCCSc1nc(N)c2[nH]c(=O)c(=O)n(Cc3ccc(F)cc3)c2n1 |
| > 64 µg/mL | 25 µM (≈ 8.94 µg/mL) | 6.4 µM | 2.4 µM | – | CCCCSc1nc(N)c2[nH]c(=O)c(=O)n(Cc3ccccc3)c2n1 |
| > 64 µg/mL | 12 µM (≈ 4.43 µg/mL) | 52 µM | 1.9 µM | – | Nc1nc(SC2CCCC2)nc2c1[nH]c(=O)c(=O)n2Cc1ccccc1 |
| – | 3 µM (≈ 1.17 µg/mL) | 7.6 µM | 21 µM | – | Nc1nc(SCc2ccccc2)nc2c1[nH]c(=O)c(=O)n2Cc1ccccc1 |
| 8 µg/mL (≈ 20.5 µM) | 25 µM (≈ 9.74 µg/mL) | 3.8 µM | 0.9 µM | – | CCCCSc1nc(NC)c2[nH]c(=O)c(=O)n(Cc3ccc(F)cc3)c2n1 |
| > 64 µg/mL | 50 µM (≈ 19.7 µg/mL) | 3.1 µM | 1.5 µM | – | CCCCSc1nc(N)c2[nH]c(=O)c(=O)n(Cc3c(F)cccc3F)c2n1 |
| – | 10 µM (≈ 3.58 µg/mL) | > 400 µM | 7 µM | 18 µM | CCCCSc1nc(N)c2ncn(Cc3ccc([N+](=O)[O-])cc3)c2n1 |
| > 64 µg/mL | 1.6 µM (≈ 0.69 µg/mL) | 4 µM | 2.1 µM | – | CCCCSc1nc(N2CC(O)C2)c2[nH]c(=O)c(=O)n(Cc3ccc(F)cc3)c2n1 |
| 4 µg/mL (≈ 9.91 µM) | 0.8 µM (≈ 0.323 µg/mL) | – | 1.1 µM | – | CCCCSc1nc(N(C)C)c2[nH]c(=O)c(=O)n(Cc3ccc(F)cc3)c2n1 |
